Bioassay records (PubChem BioAssay)
Sampled rows, rich in hits. Any-hit rate of the full collection: about 1.8%.
NPY2 pot ag: human NPY-Y2 potentiation or agonism, primary screen; AID 1359; cells expressing NPY-Y2, potentiator/agonist read-out; hit rate 0.45% among 220,000; activation, % at 3.6 µM; in the data active = activation above about 27%;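 note: cells stimulated with NPY near EC25 plus isoproterenol at EC100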
Target sequence (P49146 whole entry, looked up): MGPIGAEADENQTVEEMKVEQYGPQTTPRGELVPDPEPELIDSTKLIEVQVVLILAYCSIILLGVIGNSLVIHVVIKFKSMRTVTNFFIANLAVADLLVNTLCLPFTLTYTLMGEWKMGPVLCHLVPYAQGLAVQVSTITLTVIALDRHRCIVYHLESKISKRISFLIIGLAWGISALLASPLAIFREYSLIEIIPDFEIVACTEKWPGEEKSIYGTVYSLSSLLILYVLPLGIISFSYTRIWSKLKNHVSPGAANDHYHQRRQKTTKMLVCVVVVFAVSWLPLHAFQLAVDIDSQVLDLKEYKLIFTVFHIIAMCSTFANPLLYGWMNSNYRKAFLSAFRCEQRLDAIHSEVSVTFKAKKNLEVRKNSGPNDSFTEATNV
NPY Y1 blocker: antagonists of human neuropeptide Y receptor Y1; AID 1040; hit rate 1% among 200,000; inhibition, % at 3.6 µM; P25929; HEK293-CNG Y1 cells, membrane potential fluorescence; NPY at EC95, then isoproterenol;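 active = inhibition above the campaign mean inhibition of all tested compounds plus 3 SD, cut at about 20% in these data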
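Material: HEK293 Y1/CNG channel cell line; also added: NPY (25 nM), isoproterenol (1 µM), Ro 20-1724 (25 µM); doses: one concentration, 3.6 µM, in 0.4% DMSO; schedule: compound incubation 1 h at room temperature, readout 45 min post-stimulation; technique: membrane potential fluorescence; measure: fluorescence ratio normalized to % inhibition between controls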
NPY Y2 blocker: NPY-Y2 (human) receptor antagonism; P49146; NPY-Y2 expressing cells, antagonist mode; inhibition, % at 2.7 µM; hit rate 0.99% among 140,000; AID 793; in the data active = inhibition above about 17%
NPY-Y1 PAM-ag: potentiators or agonists of human neuropeptide Y receptor Y1; P25929; NPY-Y1 expressing cells, potentiator/agonist activation; activation, % at 3.6 µM; hit rate 0.37% among 220,000; AID 1304; in the data active = activation above about 33%, passing the limit was not always enough;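 note: cells stimulated with NPY at EC10 then isoproterenol at EC100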
NPY1 antag ctr: counter-screen for NPY-Y2 antagonists: human NPY-Y1 antagonism; shares compounds with NPY Y2 blocker; cell-based NPY-Y1 antagonism counterscreen; inhibition, % at 3.6 µM; hit rate 19% among 710; AID 1256; in the data active = inhibition above about 20%;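 note: cells challenged with NPY then isoproterenol with cAMP sensed through a CNG channel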
NPY-Y2 ant conf: confirmation of human neuropeptide Y receptor Y2 antagonists. shares compounds with NPY Y2 blocker. HEK293 NPY-Y2 CNG channel, membrane potential fluorescence. inhibition, % at 2.8 µM. hit rate 32% among 710;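 active = mean inhibition of triplicate wells above the hit cutoff set in the primary screen, cut at about 17% in these data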
Each line names hits and unclear results; the compound was inactive in the other large screens (follow-up assays come after a bar, where shown).

CCOc1ccc(CNCCNC(=O)c2nonc2N)cc1	none (no result: NPY Y2 blocker)
CCOC(=O)CC1C(C(=O)OCC)ON2OC(C(=O)OC)C(C(=O)OCC)C12 (stereo unspecified)	none
O=C(Nc1ccccc1Cl)C1C2CCC3C(CCC21)C3(Cl)Cl (stereo unspecified)	NPY Y2 blocker 18 | NPY1 antag ctr inactive | NPY-Y2 ant conf inactive
C=CCOC(=O)C1C(=O)CC(C)(O)C(C(=O)OCC=C)C1c1ccc(OCC)cc1 (stereo unspecified)	NPY Y2 blocker 21.9 | NPY1 antag ctr inactive | NPY-Y2 ant conf inactive
CCCCc1cn([C@@H](CCCCN)C(=O)N2CCNCC2)nn1	none (no result: NPY Y2 blocker)
COc1ccc(-c2csc(N(CCCN3CCOCC3)C(=O)c3ccco3)n2)cc1	NPY Y2 blocker 18.3 | NPY1 antag ctr inactive | NPY-Y2 ant conf inactive
CC(=O)Nc1ccc(S(=O)(=O)N2CCN(C(=O)Cc3ccccc3)CC2)cc1	none
CCC(C)NC(=O)Cn1nc([N+](=O)[O-])c(Cl)c1C (stereo unspecified)	none
CCCn1c(=O)c2ccccc2n2c(SCc3cc(=O)oc4ccc5ccccc5c34)nnc12	none
Cc1ccccc1C(=O)Oc1ccc(Br)cc1C(=S)N1CCCC1	NPY Y2 blocker 17 | NPY1 antag ctr inactive | NPY-Y2 ant conf inactive
Cc1cccc(-n2ccnc2SCC(=O)N2CCCc3ccccc32)c1C	NPY Y2 blocker 21.0 | NPY1 antag ctr inactive | NPY-Y2 ant conf 47.0
Cc1cccc(-c2nnc3sc(-c4ccccc4C)nn23)c1	NPY Y2 blocker 18.6 | NPY1 antag ctr inactive | NPY-Y2 ant conf inactive
Cc1ccc(-c2csc(N(CCCN3CCOCC3)C(=O)c3ccco3)n2)cc1	NPY Y2 blocker 17.7 | NPY1 antag ctr inactive | NPY-Y2 ant conf inactive
Cc1ccc(N2CSC3=C(C#N)C(c4cccs4)CC(=O)N3C2)cc1 (stereo unspecified)	none
Cc1cccc(N2CCN(CC(=O)Nc3ccccc3[N+](=O)[O-])CC2)c1C	NPY Y2 blocker 38.5 | NPY1 antag ctr inactive | NPY-Y2 ant conf inactive
C/C(=N\N=C(/N)SC1CC(=O)N(c2ccccc2)C1=O)c1cccs1 (stereo unspecified)	none
N#Cc1nc(COc2ccc(Cl)cc2Cl)oc1N1CCN(c2ccccc2)CC1	NPY Y2 blocker 17 | NPY1 antag ctr 29 | NPY-Y2 ant conf 21
O=C(Nc1ccc(C(=O)N2CCCC2)cc1)c1ccccc1F	none
Cc1ccc(S(=O)(=O)N(C)CC(=O)N2CCOCC2)cc1	none
O=C(NCCNS(=O)(=O)c1ccccc1)c1cc(OCC(F)(F)F)ccc1OCC(F)(F)F	none
Cc1ccc(C(=O)CSc2cc(C)nc(SCC(=O)c3ccccc3)n2)cc1	none
COC(=O)CNC(=O)CN1C(=O)N(c2ccccc2)C(N(O)C(=O)Nc2ccccc2)C1(C)C (stereo unspecified)	none
CC(=O)NC(NC(=S)Nc1ccc(S(N)(=O)=O)cc1)C(Cl)(Cl)Cl (stereo unspecified)	none (no result: NPY Y1 blocker, NPY Y2 blocker)
Cc1cc(C)n(-c2nc(Nc3ccccc3C(F)(F)F)nc(-n3nc(C)cc3C)n2)n1	NPY Y2 blocker 19 | NPY1 antag ctr inactive | NPY-Y2 ant conf inactive
COc1ccc(Nc2ccnc3ccccc23)cc1	none
CC1(c2ccc3noc(-c4ccccc4)c3c2)OCCO1	none
Fc1cccc(CSc2ccc(-c3ccc4c(c3)OCO4)nn2)c1	NPY Y2 blocker 19 | NPY1 antag ctr inactive | NPY-Y2 ant conf inactive
c1ccc(CN(Cc2ccccc2)c2nn[nH]n2)cc1	none (no result: NPY Y2 blocker)
c1ccc(COc2ccc(OCCCCN3CCCCC3)cc2)cc1	NPY Y2 blocker 26.6 | NPY1 antag ctr inactive | NPY-Y2 ant conf 38.5
COc1cccc(NC(=O)CN(Cc2ccccc2)S(C)(=O)=O)c1	none
O=C(NC(=S)Nc1nc2c(s1)CCCC2)c1ccc(C(=O)c2ccccc2)cc1	none
CCCc1ccc(C(=O)NNC(=O)c2ccc(Br)cc2)cc1	none
CCOc1ccc(C(C(=O)NC2CCCC2)N(Cc2ccccc2)C(=O)c2nsc(Cl)c2Cl)cc1 (stereo unspecified)	NPY Y2 blocker 25.0 | NPY1 antag ctr 20.6 | NPY-Y2 ant conf inactive
Cc1ccc2c(c1)N(CCC(=O)NCc1cccnc1)C(=O)CO2	none
CN(C)c1ccc(NC(=O)CN2CCC(O)(c3ccccc3)CC2)cc1	none (no result: NPY Y2 blocker)
CCOC(=O)c1cc2c(=O)n3ccccc3nc2n(CCCOC)c1=NC(C)=O	NPY Y2 blocker 20.8 | NPY1 antag ctr inactive | NPY-Y2 ant conf inactive
CCOC(=O)c1cc2c(=O)n3ccccc3nc2n(CCCOC)c1=NC(=O)c1ccncc1	none (no result: NPY Y2 blocker)
CCOC(=O)CCCCC(=O)c1[nH]c(=O)[nH]c1CSc1nnc2c3ccccc3n(C(C)C)c2n1	NPY Y2 blocker 32 | NPY1 antag ctr inactive | NPY-Y2 ant conf 45
O=C(/C=C/c1ccc2c(c1)OCO2)NCCSCc1ccc(Cl)cc1Cl	NPY Y2 blocker 19 | NPY1 antag ctr inactive | NPY-Y2 ant conf inactive
O=c1c2ccccc2cnn1Cc1n[nH]c(=S)n1-c1ccc(Cl)cc1	NPY Y2 blocker 28 | NPY1 antag ctr inactive | NPY-Y2 ant conf inactive
O=C(Cc1ccc(Br)cc1)OCC(=O)c1ccc2c(c1)OCCO2	NPY Y2 blocker 17 | NPY1 antag ctr inactive | NPY-Y2 ant conf inactive
Cc1ccc(-c2nc3ncccc3o2)cc1NC(=O)COc1ccccc1	NPY Y2 blocker 21 | NPY1 antag ctr inactive | NPY-Y2 ant conf inactive
C/C(=N\O)c1ccc(N2C(=O)C3CC=C(Cl)CC3C2=O)cc1 (stereo unspecified)	NPY Y2 blocker 23 | NPY1 antag ctr inactive | NPY-Y2 ant conf inactive
C(=N\Nc1ccccn1)/c1ccc2c(c1)OCCO2	none (no result: NPY Y2 blocker)
Cc1ccc(C)c(NS(=O)(=O)c2cc(C(=O)Nc3ccccc3-c3ccccc3)ccc2C)c1	NPY Y2 blocker 22.4 | NPY1 antag ctr inactive | NPY-Y2 ant conf 117.1
Cc1ccc(NC(=O)Cn2cc(S(=O)(=O)c3ccc(F)cc3)c(=O)c3cc(F)ccc32)cc1	none
COc1ccc(Cn2c(-c3ccc(OC)cc3)nc3ccccc32)cc1	NPY Y2 blocker 20.9 | NPY1 antag ctr inactive | NPY-Y2 ant conf inactive
O=C(c1ccccc1)N(Cc1cccnc1)C1(C(=O)Nc2ccccc2)CCCCC1	NPY Y2 blocker 19 | NPY1 antag ctr inactive | NPY-Y2 ant conf inactive
C=CCn1nc2n(c1=O)-c1ccccc1SC2	none (no result: NPY Y1 blocker, NPY Y2 blocker)
CC(=O)N1CCN(S(=O)(=O)c2cccc(C(=O)Nc3ccc4c(c3)OCO4)c2)CC1	none (no result: NPY Y2 blocker)
O=C(OCc1cn(-c2ccc(Cl)c(Cl)c2)nn1)c1ccccc1	none
COc1ccc(C)cc1S(=O)(=O)NCCC1=CCCCC1	none
Cc1cc(NC(=O)C2CCCCC2)n(-c2nc3ccccc3[nH]2)n1	NPY Y2 blocker 17 | NPY1 antag ctr 22 | NPY-Y2 ant conf inactive
CCOC(=O)Cc1csc(NC(=O)CSc2nnc(-c3ccc(F)cc3)o2)n1	none
Fc1ccc(Cn2nnnc2CN2CCN(C3CCCCC3)CC2)cc1	NPY Y2 blocker 20 | NPY1 antag ctr inactive | NPY-Y2 ant conf inactive
Cc1nc2ccccc2c(=O)n1NC(=O)/C=C/c1ccc(Br)cc1	NPY Y2 blocker 18 | NPY1 antag ctr inactive | NPY-Y2 ant conf inactive
CN(C)C(=O)C(CCN1CCC(O)(c2ccc(Cl)cc2)CC1)(c1ccccc1)c1ccccc1	NPY Y2 blocker 24.7 | NPY1 antag ctr inactive | NPY-Y2 ant conf 27.7
